# Screening data as filed in PubChem BioAssay.
# Only some compounds are listed: those with a hit (about 2.4% of all), similar ones and a draw of the others.
# PfM18AAP inh – PfM18AAP enzyme inhibition | AID 1822 | recombinant PfM18AAP, H-Glu-NHMec fluorogenic cleavage | 1.2% of 290,000 active | inhibition, % at 7.35 µM;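 active means inhibition above the campaign mean inhibition over all tested compounds plus 3 SD, cut at about 28% in these data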;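 further: 0% = plate median of test compound wells and 100% = 2 mM ZnCl2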
# sPLA2-III inh – Inhibits HGIII-sPLA2 liposome hydrolysis, primary screen | Q9NZ20 | QFRET BODIPY PC-A2 liposome hydrolysis, fluorescence | AID 743126 | inhibition, % at 12.2 µM | 0.56% of 370,000 active;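 active means inhibition above mean plus 3 SD of compounds lying within the high and low control bounds, cut at about 19% in these data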;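 further: 0% = median of test compound wells and 100% = no enzyme DMSO wells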
# Target sequence (Q9NZ20 whole entry, looked up): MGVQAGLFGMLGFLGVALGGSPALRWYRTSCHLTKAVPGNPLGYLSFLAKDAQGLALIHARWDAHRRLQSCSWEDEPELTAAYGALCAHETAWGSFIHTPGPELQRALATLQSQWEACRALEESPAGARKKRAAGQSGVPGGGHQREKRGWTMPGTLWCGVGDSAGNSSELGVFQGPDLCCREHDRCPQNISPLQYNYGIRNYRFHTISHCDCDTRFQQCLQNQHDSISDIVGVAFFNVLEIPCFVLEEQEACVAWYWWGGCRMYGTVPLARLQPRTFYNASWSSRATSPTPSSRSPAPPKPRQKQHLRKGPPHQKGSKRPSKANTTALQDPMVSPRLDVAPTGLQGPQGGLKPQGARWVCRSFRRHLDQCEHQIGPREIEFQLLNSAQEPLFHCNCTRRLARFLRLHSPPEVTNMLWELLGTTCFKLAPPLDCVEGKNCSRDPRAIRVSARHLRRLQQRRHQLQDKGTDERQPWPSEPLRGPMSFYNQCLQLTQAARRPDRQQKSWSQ
# VIM-2 inhibitor – blocks Pseudomonas aeruginosa VIM-2 metallo-beta-lactamase; purified VIM-2, nitrocefin hydrolysis, epi-absorbance fluorescence; inhibition, % at 5.6 µM; 0.89% of 290,000 active; AID 1527;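 active means inhibition above the mean of all tested compounds plus 3 SD, cutoff set per screening run, cut at about 7.5% in these data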;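 further: red hydrolysis product quenches plate fluorescence so inhibitors raise well fluorescence; 0% = enzyme with DMSO and 100% = DMSO without enzyme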
# IMP-1 inh – inhibitors of Pseudomonas aeruginosa IMP-1 metallo-beta-lactamase. purified IMP-1, nitrocefin hydrolysis, epi-absorbance fluorescence. inhibition, % at 5.6 µM. 0.45% of 290,000 active. AID 1556;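 active means inhibition above the mean plus 3 SD of all compounds in the same screening run, cut at about 4.5% in these data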;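 further: 0% = IMP-1 with DMSO and 100% = DMSO wells lacking enzyme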
#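 system = purified recombinant IMP-1 beta-lactamase | amount = 0.2 nM IMP-1, as dispensed | medium = HEPES buffer pH 7.1 with ZnSO4 and Brij 35 | times = 25 °C, 15 min preincubation, 25 min reaction | detection = plate fluorescence quenching by hydrolysis product, ex 480/em 530 nm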
# An asterisk follows results filed as active; . = no result shown.
SMILES,PfM18AAP inh,sPLA2-III inh,VIM-2 inhibitor,IMP-1 inh
CC(=O)c1ccc(Nc2cc(C)nc3nc(C)nn23)cc1,-3,0,5,-1
Cc1cccc(-n2c(-c3ccco3)n[nH]c2=S)c1,12,6,19*,-1
CCN(CC)C(=O)CSc1nc2ccccc2c(=O)n1-c1cccc(OC)c1,6,0,-3,-3
S=c1nc(-c2ccc(Cl)cc2)[nH][nH]1,5,-3,-3,-4
Cc1cc(C)nc(N(C#N)CN2C(=O)c3ccccc3S2(=O)=O)n1,-3,0,4,8.8*
O=C(NC1CCCCC1)c1ccc2ccccc2c1O,.,7,.,.
CC(C)[C@H](N)C(=O)N[C@@H](Cc1ccccc1)C(=O)N1CCC2CCN(S(=O)(=O)c3ccccc3)CC21 (stereo not given in full),.,5,.,.
CCc1cc(=O)oc2cc(C)cc(OC(C)C(=O)NCc3ccccn3)c12 (stereo not given),-1,-1,-2,0
COc1ccc(NC(=O)C2Cc3c(-c4ccc5c(c4)OCO5)ccnc3O2)cc1OC (stereo not given),.,-9,.,.
Cc1cc(C)cc(C(=O)NCC(=O)OCC(=O)NCc2ccco2)c1,31*,-2,-3,-1
O=C(CSc1nnc(-c2ccccc2F)n1Cc1ccco1)Nc1ccccc1-c1ccccc1,.,-4,.,.
Cc1cc(C)n(-c2ccc(C(=O)OCC(=O)c3ccc(Br)s3)cc2)n1,-8,-23,4,9.1*
CCOC(=O)[C@@H]1[C@H]2COc3cc(OC)ccc3[C@H]2N2C(=O)N(c3ccc(C(F)(F)F)cc3)C(=O)[C@]12C,.,3,.,.
Nc1[nH]c(C(=O)c2ccccc2)c(-c2ccc(Br)cc2)c1C(=O)c1ccc(Br)cc1,.,-4,.,.
COc1c(N)c2c(c([N+](=O)[O-])c1OC)C(=O)OC2,.,4,.,.
COc1cc(/C=C2\S/C(=N/S(=O)(=O)c3ccc(C)cc3)NC2=O)c([N+](=O)[O-])cc1OC,17,-51,-2,-3
Cc1ccccc1NC(=S)NCCSc1ccc(Cl)cc1,6,8,-3,50*
O=C(CSc1nnc(NC(=O)C2CC2)s1)NCc1ccco1,12,-1,0,-2
O=C(c1ccco1)n1nc(NCc2ccccc2)nc1NCc1ccccc1,-11,-10,-2,-4
COCCn1c(C)cc(C(=O)CSc2nncn2-c2ccccc2)c1C,16,-2,2,5.0*
O=C(N/N=C/c1ccc(Cl)cc1)c1ccc2c(c1)OCO2,-15,-3,0,17*
Cc1ccc(CNC(=O)[C@H](C)NC(=O)C2CCN(C(=O)[C@@H](N)CC(C)C)CC2)cc1,6,20*,-4,-3
O=C(c1cccnc1)n1nc(NCc2ccccc2)nc1NCc1ccccc1,28*,6,0,-2
Cn1c(=O)c2sccc2n2c(CCCC(=O)NCc3cccnc3)nnc12,-9,7,11*,-3
O=C(Nn1cnnc1)C1CCCN1S(=O)(=O)c1ccc(F)cc1 (stereo not given),9,7,-4,-2
SMILES,PfM18AAP inh,sPLA2-III inh,VIM-2 inhibitor,IMP-1 inh
CCCCNC(=S)NNC(=O)c1c(C)nc2ccccn12,38*,15,-6,-2
O=C1C(Cl)=C(Nc2ccc3cn[nH]c3c2)C(=O)c2ccccc21,47*,19,5,-3
CN(C)c1ccc(/C=C/c2cc[n+]([O-])cc2)cc1,6,.,2,6.4*
CCCc1cc(=O)oc2c3c(c(Cl)cc12)OCN(CCCO)C3,18,.,4,10*
CCOC(=O)c1noc(C)c1C(=O)Nc1nccs1,-5,8,-2,-3
CCOc1ccc(C2=Nn3c(nnc3-c3ccco3)SC2)cc1,-12,-11,2,-3
COc1ccc(Cl)cc1Nc1nc(-c2sc(NC(=O)C(C)(C)C)nc2C)cs1,-3,-5,-1,18*
COC(=O)C1CCN(C(=O)[C@H](C)NC(=O)C2CC(=O)N(c3ccc(F)cc3)C2)CC1 (stereo not given in full),-3,1,-1,-3
O=C(CSc1nnc(CNC(=O)c2ccco2)o1)Nc1nc2ccccc2s1,29*,2,-4,-4
CCN(CC)c1ccc(NC(=O)CCS(=O)(=O)c2ccc(Br)cc2)c(C)c1,8,12,-2,24*
CCCc1nnc(NC(=O)CCC(=O)NC2CCCC2)s1,-8,6,-1,1
COc1ccccc1COC(=O)c1cccc(S(=O)(=O)N(C)Cc2ccccc2)c1,.,-13,.,.
O=C(CC1CCCCC1)NCCS(=O)(=O)N1CCN(c2ccccc2)CC1,.,0,.,.
COC(=O)c1sccc1NC(=O)C1CC(C)=C(C)CC1C(=O)O (stereo not given),-10,-1,8.4*,0
